Assay results published in PMC8341669 (RSC Chemical Biology, 2021).

Experiment: CD spectrum / MD helical content of the peptide in the free state
Type: physicochemical
Conditions: CD in H2O at 200 μM and MD simulations
In short: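 Peptide dissolved in HPLC-grade water at 200 μM and CD spectra recorded on a spectropolarimeter. Free peptide in solution MD: steepest-descent minimisation, 1 ns NVT (300 K, V-rescale) and 1 ns NPT (1 bar, Parrinello–Rahman) equilibration with heavy-atom restraints stepped off, then four 200 ns NPT production runs per peptide; PME electrostatics, 10 Å van der Waals cut-off, LINCS constraints.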

α-helical content in the free state: lower α-helical content
Sequence: RIRREEYLKAIQ [Linear]
